Source: PMC9042899 (RSC Advances, 2021)

Columns and labels:
[1] = target: CIAP (calf intestinal alkaline phosphatase) (Bos taurus, UniProt P19111); experiment: Alkaline phosphatase; format: biochemical; conditions: for IC50: Alkaline phosphatase IC50 ± SEM, CIAP, substrate p-NPP, pH 9.5, 37 °C, mean ± SEM, NA = No activity
[2] = target: AP; conditions: traditional AP inhibitors; ref 34g; cited from earlier work
[3] = tested on: alkaline phosphatase; experiment: Enzyme inhibition kinetic study; format: biochemical; conditions: inhibitor 0.00, 1.15, 2.30, 4.60 and 9.20 μM; substrate p-NPP
Summary of the method: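 Enzyme, buffer and pre-incubation were as in the AP inhibition assay. p-NPP was used at 10, 5, 2.5, […] and 0.625 mM. Maximum initial velocities came from the linear part of absorbance over up to 10 min. Inhibition type was assigned from Lineweaver–Burk plots of 1/V vs. 1/[S].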

Chain of CIAP (calf intestinal alkaline phosphatase) (P19111 20-506 limits assumed): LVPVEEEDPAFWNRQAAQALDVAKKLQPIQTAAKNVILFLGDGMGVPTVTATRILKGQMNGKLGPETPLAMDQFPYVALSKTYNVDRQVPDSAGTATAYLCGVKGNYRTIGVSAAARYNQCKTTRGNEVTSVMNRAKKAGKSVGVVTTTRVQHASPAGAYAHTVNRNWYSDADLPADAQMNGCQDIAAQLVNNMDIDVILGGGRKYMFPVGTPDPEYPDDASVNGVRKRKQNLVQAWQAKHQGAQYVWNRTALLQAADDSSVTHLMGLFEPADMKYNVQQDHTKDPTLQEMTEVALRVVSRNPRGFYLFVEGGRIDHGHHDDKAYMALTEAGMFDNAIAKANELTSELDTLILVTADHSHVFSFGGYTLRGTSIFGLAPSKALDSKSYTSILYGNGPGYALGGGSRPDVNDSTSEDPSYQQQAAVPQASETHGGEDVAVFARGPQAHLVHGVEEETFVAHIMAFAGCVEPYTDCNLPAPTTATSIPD

Row | IC50 [1] [µM] | Compound | further results
1 | 12.6 ± 0.298 | Cc1ccc(C=CC(=O)c2cc(Cl)cc([N+](=O)[O-])c2O)c(C)c1 [Compound 8, 1-(5-Chloro-2-hydroxy-3-nitrophenyl)-3-(2,4-dimethylphenyl)prop-2-en-1-one] | 
2 | 5.79 ± 0.081 | O=C1C(=Cc2ccc(C(F)(F)F)cc2)Oc2cc(Br)cc(Br)c21 [Compound 13, 4,6-Dibromo-2-(4-(trifluoromethyl)benzylidene)benzofuran-3(2H)-one] | 
3 | 6.97 ± 0.097 | CCCOc1ccc(C=CC(=O)c2cc(Cl)cc([N+](=O)[O-])c2O)cc1OC [Compound 10, 1-(5-Chloro-2-hydroxy-3-nitrophenyl)-3-(3-methoxy-4-propoxyphenyl)prop-2-en-1-one] | 
4 | 6.23 ± 0.098 | O=C(C=Cc1ccc(Cl)cc1)c1cc(Br)cc(Br)c1O [Compound 2, 3-(4-Chlorophenyl)-1-(3,5-dibromo-2-hydroxyphenyl)prop-2-en-1-one] | 
5 | 4.31 ± 0.154 | O=C(C=Cc1ccco1)c1cc(Br)cc(Br)c1O [Compound 1, 1-(3,5-Dibromo-2-hydroxyphenyl)-3-(furan-2-yl)prop-2-en-1-one] | 
6 | 3.14 ± 0.176 | COc1ccc(C=CC(=O)c2cc(Cl)cc([N+](=O)[O-])c2O)cc1 [Compound 4, 1-(5-Chloro-2-hydroxy-3-nitrophenyl)-3-(4-methoxyphenyl)prop-2-en-1-one] | 
7 | 2.13 ± 0.034 | O=C1C(=Cc2ccc(Cl)cc2)Oc2cc(Cl)cc([N+](=O)[O-])c21 [Compound 16, 6-Chloro-2-(4-chlorobenzylidene)-4-nitrobenzofuran-3(2H)-one] | 
8 |  | Cn1c(=O)c2[nH]cnc2n(C)c1=O [theophylline] | Ki [2]: 82 µM
9 | 2.16 ± 0.048 | O=C1C(=Cc2ccc(Cl)cc2)Oc2cc(Br)cc(Br)c21 [Compound 12, 4,6-Dibromo-2-(4-chlorobenzylidene)benzofuran-3(2H)-one] | 
10 | 5.88 ± 0.083 | O=C1C(=Cc2cccs2)Oc2cc(Cl)cc([N+](=O)[O-])c21 [Compound 19, 6-Chloro-4-nitro-2-(thiophen-2-ylmethylene)benzofuran-3(2H)-one] | 
11 | 3.02 ± 0.087 | CN(C)c1ccc(C=CC(=O)c2cc(Cl)cc([N+](=O)[O-])c2O)cc1 [Compound 6, 1-(5-Chloro-2-hydroxy-3-nitrophenyl)-3-(4-(dimethylamino)phenyl)prop-2-en-1-one] | 
12 | 2.15 ± 0.056 | CN(C)c1ccc(C=C2Oc3cc(Cl)cc([N+](=O)[O-])c3C2=O)cc1 [Compound 15, 6-Chloro-2-(4-(dimethylamino)benzylidene)-4-nitrobenzofuran-3(2H)-one] | 
13 | 9.56 ± 0.263 | COc1cc(C=CC(=O)c2cc(Cl)cc([N+](=O)[O-])c2O)ccc1OCc1ccccc1 [Compound 11, 3-(4-(Benzyloxy)-3-methoxyphenyl)-1-(5-chloro-2-hydroxy-3-nitrophenyl)prop-2-en-1-one] | 
14 | 8.45 ± 0.245 | O=C(C=Cc1cccs1)c1cc(Cl)cc([N+](=O)[O-])c1O [Compound 9, 1-(5-Chloro-2-hydroxy-3-nitrophenyl)-3-(thiophen-2-yl)prop-2-en-1-one] | 
15 | 2.33 ± 0.059 | CCCOc1ccc(C=C2Oc3cc(Cl)cc([N+](=O)[O-])c3C2=O)cc1OC [Compound 21, 6-Chloro-2-(3-methoxy-4-propoxybenzylidene)-4-nitrobenzofuran-3(2H)-one] | 
16 | 4.66 ± 0.051 | O=C1C(=Cc2ccco2)Oc2cc(Br)cc(Br)c21 [Compound 14, 4,6-Dibromo-2-(furan-2-ylmethylene)benzofuran-3(2H)-one] | 
17 | 5.54 ± 0.079 | COc1cc(C=C2Oc3cc(Cl)cc([N+](=O)[O-])c3C2=O)ccc1OCc1ccccc1 [Compound 22, 2-(4-(Benzyloxy)-3-methoxybenzylidene)-6-chloro-4-nitrobenzofuran-3(2H)-one] | 
18 | 4.88 ± 0.086 | O=C1C(=Cc2ccc(F)cc2)Oc2cc(Cl)cc([N+](=O)[O-])c21 [Compound 17, 6-Chloro-2-(4-fluorobenzylidene)-4-nitrobenzofuran-3(2H)-one] | 
19 | 1.05 ± 0.029 | COc1ccc(C=C2Oc3cc(Cl)cc([N+](=O)[O-])c3C2=O)cc1 [Compound 20, 6-Chloro-2-(4-methoxybenzylidene)-4-nitrobenzofuran-3(2H)-one] | fold higher inhibition compared to KH2PO4 ([1]; ratio of IC50 values vs standard KH2PO4): ~2.6 fold; type of enzyme inhibition (Lineweaver–Burk plot) [3]: non-competitive
20 | 7.55 ± 0.265 | O=C(C=Cc1ccc(F)cc1)c1cc(Cl)cc([N+](=O)[O-])c1O [Compound 5, 1-(5-Chloro-2-hydroxy-3-nitrophenyl)-3-(4-fluorophenyl)prop-2-en-1-one] | 
21 |  | c1ccc([C@H]2CN3CCSC3=N2)cc1 [levamisole] | Ki [2]: 16 µM
22 | 1.15 ± 0.043 | Cc1ccc(C=C2Oc3cc(Cl)cc([N+](=O)[O-])c3C2=O)c(C)c1 [Compound 18, 6-Chloro-2-(2,4-dimethylbenzylidene)-4-nitrobenzofuran-3(2H)-one] | 
